Experimental data taken from ChEMBL document CHEMBL1240507, “Peptidic HIV integrase inhibitors derived from HIV gene products: structure-activity relationship studies” (Bioorg Med Chem, 2010).
pIC50: −log10 of the molar value. Activity calls are given as the source filed them. No cut-off for these calls is given here.

What was measured:
MT4 [1] = assay: Cytotoxicity against human MT4 cells at >5 uM after 6 to 7 days; type: cell-based
[2] = tested on: Human immunodeficiency virus 1; assay: Antiviral activity against HIV1 HXB2 infected in human MT4 cells assessed as protection against virus-induced cell death at 5 uM after 6 to 7 days by luciferase assay; type: functional, organism-based
In short: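 MT-4 luciferase reporter cells (1×10^3 per well) infected with HIV-1 HXB2 while exposed to a range of peptide concentrations. After 6–7 days post-infection, cells were lysed, luciferase activity was measured with a Steady-Glo kit, and chemiluminescence was read on a luminometer.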

[3] = tested on: Human immunodeficiency virus 1; assay: Antiviral activity against HIV1 HXB2 infected in human MT4 cells assessed as protection against virus-induced cell death after 6 to 7 days by luciferase assay; type: functional, organism-based
In short: (§1)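 MT-4 luciferase reporter cells (1×10^3 cells) were infected with HIV-1 HXB2 in the presence of peptides at various concentrations. At 6–7 days post-infection, cells were lysed and luciferase activity was read by chemiluminescence.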

MT4 [4] = assay: Cytotoxicity against human MT4 cells at 10 uM after 6 to 7 days; type: cell-based; conditions: mt4, 10 µM
[5] = tested on: Human immunodeficiency virus 1; assay: Antiviral activity against HIV1 HXB2 infected in human MT4 cells assessed as protection against virus-induced cell death at 2.5 to 5 uM after 6 to 7 days by luciferase assay; type: functional, organism-based; in short: as §1
[6] = tested on: Human immunodeficiency virus 1; assay: Antiviral activity against HIV1 HXB2 infected in human MT4 cells assessed as protection against virus-induced cell death at 10 uM after 6 to 7 days by luciferase assay; type: functional, organism-based; in short: as §1
[7] = biological target: T1, Human immunodeficiency virus type 1 integrase (Human immunodeficiency virus 1, UniProt Q7ZJM1); assay: Inhibition of HIV1 integrase strand transfer activity expressed in Escherichia coli after 60 mins
In short: (§2)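 Recombinant IN was expressed in and purified from E. coli, with 10% glycerol in all buffers. Reactions contained 400 nM IN, 20 nM 5'-end [³²P]-labeled oligonucleotide substrate and inhibitor at varied concentrations, with 10% DMSO alone as control. Reactions were stopped with EDTA/formamide loading dye. IC50 came from a logistic nonlinear fit.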

[8] = biological target: T1, Human immunodeficiency virus type 1 integrase; assay: Inhibition of HIV1 integrase 3'-processing activity expressed in Escherichia coli after 60 mins; in short: as §2
[9] = tested on: Human immunodeficiency virus 1; assay: Antiviral activity against HIV1 HXB2 infected in human MT4 cells assessed as protection against virus-induced cell death at 1.25 uM after 6 to 7 days by luciferase assay; type: functional, organism-based; in short: as §1

T1 sequence (Q7ZJM1 whole entry): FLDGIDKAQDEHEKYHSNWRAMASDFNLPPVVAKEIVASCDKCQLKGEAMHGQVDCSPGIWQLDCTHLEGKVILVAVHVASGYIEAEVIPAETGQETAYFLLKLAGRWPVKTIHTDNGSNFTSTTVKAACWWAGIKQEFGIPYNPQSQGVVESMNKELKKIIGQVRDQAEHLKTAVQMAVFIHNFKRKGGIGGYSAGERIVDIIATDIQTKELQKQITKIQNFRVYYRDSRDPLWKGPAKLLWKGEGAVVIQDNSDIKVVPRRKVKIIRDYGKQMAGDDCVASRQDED

Ac-LQQLLFAHFRIGRRRRRRRR-NH2
Activity (MT4 [1]): Toxic | Activity [2]: inactive | Activity [3]: Dose-dependent effect

Ac-LQALLFIHFRIGRRRRRRRR-NH2
Activity (MT4 [4]): Toxic | Activity [3]: Dose-dependent effect

CC[C@H](C)[C@H](NC(=O)[C@H](C)NC(=O)[C@H](CCC(=O)O)NC(C)=O)C(=O)N[C@H](C(=O)N[C@@H](CCCNC(=N)N)C(=O)N[C@H](C(=O)N[C@@H](CC(C)C)C(=O)N[C@@H](CCC(N)=O)C(=O)N[C@@H](CCC(N)=O)C(=O)N[C@@H](CC(C)C)C(=O)N[C@@H](CC(C)C)C(=O)N[C@@H](Cc1ccccc1)C(=O)N[C@H](C(=O)N[C@@H](CCC(=O)O)C(=O)N[C@@H](Cc1ccccc1)C(=O)N[C@@H](CCCNC(=N)N)C(=O)N[C@H](C(=O)N[C@@H](CCCCN)C(=O)N[C@@H](CCCNC(=N)N)C(=O)N[C@@H](CCCNC(=N)N)C(=O)N[C@@H](CCCNC(=N)N)C(=O)N[C@@H](CCCNC(=N)N)C(=O)N[C@@H](CCCNC(=N)N)C(=O)N[C@@H](CCCNC(=N)N)C(=O)N[C@@H](CCCNC(=N)N)C(=O)N[C@@H](CCCNC(=N)N)C(N)=O)[C@@H](C)CC)[C@@H](C)CC)[C@@H](C)CC)[C@@H](C)CC
Activity [5]: Active

Ac-EAIERILKQLLFIHFRIGRRRRRRRR-NH2
Activity [5]: Active

Ac-LQQLAFIHFRIGRRRRRRRR-NH2
Activity (MT4 [4]): Toxic | Activity [3]: Dose-dependent effect

Ac-EAIIRILQQLEFIHKRIGRRRRRRRR-NH2
Activity [5]: Active

Ac-AQQLLFIHFRIGRRRRRRRR-NH2
Activity [3]: Dose-dependent effect

Ac-LQQLLFIHFRAGRRRRRRRR-NH2
Activity [3]: Dose-dependent effect

Ac-LQQLLAIHFRIGRRRRRRRR-NH2
Activity [2]: inactive | Activity (MT4 [4]): Toxic | Activity [3]: Dose-dependent effect

Ac-EAIIRILQELLFKHFRIGRRRRRRRR-NH2
Activity [6]: inactive

CC[C@H](C)[C@H](NC(=O)[C@H](CCCNC(=N)N)NC(=O)[C@H](Cc1ccccc1)NC(=O)[C@H](Cc1cnc[nH]1)NC(=O)[C@@H](NC(=O)[C@H](Cc1ccccc1)NC(=O)[C@H](CC(C)C)NC(=O)[C@H](CC(C)C)NC(=O)[C@H](CCC(N)=O)NC(=O)[C@H](CCC(N)=O)NC(=O)[C@H](CC(C)C)NC(C)=O)[C@@H](C)CC)C(=O)NCC(=O)N[C@@H](CCCNC(=N)N)C(=O)N[C@@H](CCCNC(=N)N)C(=O)N[C@@H](CCCNC(=N)N)C(=O)N[C@@H](CCCNC(=N)N)C(=O)N[C@@H](CCCNC(=N)N)C(=O)N[C@@H](CCCNC(=N)N)C(=O)N[C@@H](CCCNC(=N)N)C(=O)N[C@@H](CCCNC(=N)N)C(N)=O
pIC50 [7]: 7.22 | Activity (MT4 [4]): Toxic | pIC50 [8]: 6.89

Ac-EAEIRIKQQLLFIHFRIGRRRRRRRR-NH2
Activity [6]: Active

Ac-LQQLLFIHARIGRRRRRRRR-NH2
Activity (MT4 [4]): Toxic | Activity [3]: Dose-dependent effect

CC[C@H](C)[C@H](NC(=O)[C@H](CCCNC(=N)N)NC(=O)[C@H](Cc1ccccc1)NC(=O)[C@H](Cc1cnc[nH]1)NC(=O)[C@@H](NC(=O)[C@H](Cc1ccccc1)NC(=O)[C@H](CC(C)C)NC(=O)[C@H](CC(C)C)NC(=O)[C@H](CCC(N)=O)NC(=O)[C@H](CCC(N)=O)NC(=O)[C@H](CC(C)C)NC(=O)[C@H](CCCCN)NC(=O)[C@H](CCCNC(=N)N)NC(=O)[C@@H](NC(=O)[C@@H](NC(=O)[C@H](CCC(=O)O)NC(=O)[C@H](CCC(=O)O)NC(C)=O)[C@@H](C)CC)[C@@H](C)CC)[C@@H](C)CC)C(=O)NCC(=O)N[C@@H](CCCNC(=N)N)C(=O)N[C@@H](CCCNC(=N)N)C(=O)N[C@@H](CCCNC(=N)N)C(=O)N[C@@H](CCCNC(=N)N)C(=O)N[C@@H](CCCNC(=N)N)C(=O)N[C@@H](CCCNC(=N)N)C(=O)N[C@@H](CCCNC(=N)N)C(=O)N[C@@H](CCCNC(=N)N)C(N)=O
Activity [6]: inactive

Ac-LQQLLFIHFAIGRRRRRRRR-NH2
Activity (MT4 [4]): Toxic | Activity [3]: Dose-dependent effect

Ac-LQQLLFIAFRIGRRRRRRRR-NH2
Activity (MT4 [1]): Toxic | Activity [3]: Dose-dependent effect

Ac-EEIIRKLQQLLFIEFRIKRRRRRRRR-NH2
Activity [6]: inactive

Ac-LQQALFIHFRIGRRRRRRRR-NH2
Activity (MT4 [4]): Toxic | Activity [3]: Dose-dependent effect

CC[C@H](C)[C@H](NC(=O)[C@H](C)NC(=O)[C@H](CCC(=O)O)NC(C)=O)C(=O)N[C@H](C(=O)N[C@@H](CCCNC(=N)N)C(=O)N[C@H](C(=O)N[C@@H](CC(C)C)C(=O)N[C@@H](CCC(N)=O)C(=O)N[C@@H](CCC(N)=O)C(=O)N[C@@H](CC(C)C)C(=O)N[C@@H](CC(C)C)C(=O)N[C@@H](Cc1ccccc1)C(=O)N[C@H](C(=O)N[C@@H](Cc1cnc[nH]1)C(=O)N[C@@H](Cc1ccccc1)C(=O)N[C@@H](CCCNC(=N)N)C(=O)N[C@H](C(=O)NCC(=O)N[C@@H](CCCNC(=N)N)C(=O)N[C@@H](CCCNC(=N)N)C(=O)N[C@@H](CCCNC(=N)N)C(=O)N[C@@H](CCCNC(=N)N)C(=O)N[C@@H](CCCNC(=N)N)C(=O)N[C@@H](CCCNC(=N)N)C(=O)N[C@@H](CCCNC(=N)N)C(=O)N[C@@H](CCCNC(=N)N)C(N)=O)[C@@H](C)CC)[C@@H](C)CC)[C@@H](C)CC)[C@@H](C)CC
pIC50 [7]: 7.40 | Activity [9]: Active | pIC50 [8]: 7.05 | Activity [6]: inactive

Ac-LAQLLFIHFRIGRRRRRRRR-NH2
Activity (MT4 [4]): Toxic | Activity [3]: Dose-dependent effect

Ac-LQQLLFIHFRIARRRRRRRR-NH2
pIC50 [8]: 7.05 | Activity [3]: Dose-dependent effect
